Laboratory results reported in ChEMBL document CHEMBL1152312, “Neopyrrolomycins with broad spectrum antibacterial activity” (2009).
Values after ≈ are worked out from the molar mass of the structure shown. Active and inactive are the calls of the source. No cut-off for these calls is given here.

Experiments:
Pseudomonas aeruginosa [1] = assay: Antibacterial activity against Pseudomonas aeruginosa 1473 by microdilution method; type: functional
Procedure, shortened: (§1)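 MIC values from CLSI broth microdilution. Strains came from the ATCC collection and from clinical isolates.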

Staphylococcus aureus [2] = assay: Antibacterial activity against methicillin-sensitive Staphylococcus aureus 100 ATCC 29213 by microdilution method; type: functional; procedure, shortened: as §1
Staphylococcus aureus [3] = assay: Antibacterial activity against methicillin-resistant Staphylococcus aureus 1137 by microdilution method; type: functional; procedure, shortened: as §1
Staphylococcus aureus [4] = assay: Antibacterial activity against methicillin-resistant Staphylococcus aureus 2170 by microdilution method; type: functional; procedure, shortened: as §1
Staphylococcus aureus [5] = assay: Antibacterial activity against vancomycin-intermediate Staphylococcus aureus 2012 by microdilution method; type: functional; procedure, shortened: as §1
Staphylococcus aureus [6] = assay: Antibacterial activity against vancomycin-intermediate Staphylococcus aureus 2018 by microdilution method; type: functional; procedure, shortened: as §1
Staphylococcus aureus [7] = assay: Antibacterial activity against Linezolid, methicillin-resistant Staphylococcus aureus 1725 by microdilution method; type: functional; procedure, shortened: as §1
Staphylococcus aureus [8] = assay: Antibacterial activity against Linezolid, methicillin-resistant Staphylococcus aureus 1651 by microdilution method; type: functional; procedure, shortened: as §1
Staphylococcus aureus [9] = assay: Antibacterial activity against community-acquired Staphylococcus aureus 2144 by microdilution method; type: functional; procedure, shortened: as §1
[10] = test system: Staphylococcus epidermidis; assay: Antibacterial activity against methicillin-sensitive Staphylococcus epidermidis 1597 by microdilution method; type: functional; procedure, shortened: as §1
[11] = test system: Staphylococcus epidermidis; assay: Antibacterial activity against methicillin-resistant Staphylococcus epidermidis 1452 by microdilution method; type: functional; procedure, shortened: as §1
[12] = test system: Staphylococcus epidermidis; assay: Antibacterial activity against Staphylococcus epidermidis 495 by microdilution method; type: functional; procedure, shortened: as §1
Enterococcus faecalis = assay: Antibacterial activity against vancomycin-resistant Enterococcus faecalis 846 by microdilution method; type: functional; procedure, shortened: as §1
Enterococcus faecium [13] = assay: Antibacterial activity against vancomycin-sensitive Enterococcus faecium 843 by microdilution method; type: functional; procedure, shortened: as §1
Enterococcus faecium [14] = assay: Antibacterial activity against vancomycin-resistant Enterococcus faecium 1254 by microdilution method; type: functional; procedure, shortened: as §1
Streptococcus pneumoniae [15] = assay: Antibacterial activity against penicillin-susceptible Streptococcus pneumoniae 866 by microdilution method; type: functional; procedure, shortened: as §1
Streptococcus pneumoniae [16] = assay: Antibacterial activity against penicillin-resistant Streptococcus pneumoniae 940 by microdilution method; type: functional; procedure, shortened: as §1
Streptococcus pneumoniae [17] = assay: Antibacterial activity against penicillin-resistant Streptococcus pneumoniae 748 by microdilution method; type: functional; procedure, shortened: as §1
Streptococcus pneumoniae [18] = assay: Antibacterial activity against quinolone-resistant Streptococcus pneumoniae 376 by microdilution method; type: functional; procedure, shortened: as §1
Streptococcus pneumoniae [19] = assay: Antibacterial activity against quinolone-resistant Streptococcus pneumoniae 379 by microdilution method; type: functional; procedure, shortened: as §1
Streptococcus pneumoniae [20] = assay: Antibacterial activity against multidrug-resistant Streptococcus pneumoniae 933 by microdilution method; type: functional; procedure, shortened: as §1
Streptococcus pneumoniae [21] = assay: Antibacterial activity against Streptococcus pneumoniae 1195 ATCC 49619 by microdilution method; type: functional; procedure, shortened: as §1
Streptococcus pyogenes = assay: Antibacterial activity against Streptococcus pyogenes 723 by microdilution method; type: functional; procedure, shortened: as §1
Streptococcus agalactiae = assay: Antibacterial activity against Streptococcus agalactiae 2033 by microdilution method; type: functional; procedure, shortened: as §1
Moraxella catarrhalis = assay: Antibacterial activity against Moraxella catarrhalis 557 by microdilution method; type: functional; procedure, shortened: as §1
Haemophilus influenzae [22] = assay: Antibacterial activity against ampicillin-resistant Haemophilus influenzae 1742 by microdilution method; type: functional; procedure, shortened: as §1
Haemophilus influenzae [23] = assay: Antibacterial activity against Haemophilus influenzae 1224 ATCC 49247 by microdilution method; type: functional; procedure, shortened: as §1
[24] = test system: Haemophilus parainfluenzae; assay: Antibacterial activity against Haemophilus parainfluenzae 2319 ATCC 7901 by microdilution method; type: functional; procedure, shortened: as §1
Escherichia coli [25] = assay: Antibacterial activity against Escherichia coli 102 ATCC 25922 by microdilution method; type: functional; procedure, shortened: as §1
Escherichia coli [26] = assay: Antibacterial activity against extended spectrum beta-lactamase-producing Escherichia coli 2269 by microdilution method; type: functional; procedure, shortened: as §1
Klebsiella pneumoniae [27] = assay: Antibacterial activity against Klebsiella pneumoniae 2239 by microdilution method; type: functional; procedure, shortened: as §1
Klebsiella pneumoniae [28] = assay: Antibacterial activity against ampicillin beta-lactamase, multidrug-resistant Klebsiella pneumoniae 2262 by microdilution method; type: functional; procedure, shortened: as §1
Serratia marcescens = assay: Antibacterial activity against Serratia marcescens 1635 by microdilution method; type: functional; procedure, shortened: as §1
Escherichia coli [29] = assay: Antibacterial activity against Escherichia coli 25922 by microdilution method; type: functional
Procedure, shortened: (§2)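 MIC determined by CLSI broth microdilution; organisms were ATCC strains and clinical isolates.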

Escherichia coli [30] = assay: Antibacterial activity against Escherichia coli 1411 by microdilution method; type: functional; procedure, shortened: as §2
Klebsiella pneumoniae [31] = assay: Antibacterial activity against Klebsiella pneumoniae 4352 by microdilution method; type: functional; procedure, shortened: as §2
Staphylococcus aureus [32] = assay: Antibacterial activity against methicillin-resistant Staphylococcus aureus 43300 by microdilution method; type: functional; procedure, shortened: as §1
Staphylococcus aureus [33] = assay: Antibacterial activity against methicillin-sensitive Staphylococcus aureus 6538 by microdilution method; type: functional; procedure, shortened: as §1
Staphylococcus aureus [34] = assay: Antibacterial activity against methicillin-sensitive Staphylococcus aureus 29213 by microdilution method; type: functional; procedure, shortened: as §1
Pseudomonas aeruginosa [35] = assay: Antibacterial activity against Pseudomonas aeruginosa 27853 by microdilution method; type: functional; procedure, shortened: as §2
Streptococcus pneumoniae [36] = assay: Antibacterial activity against Streptococcus pneumoniae 49619 by microdilution method; type: functional; procedure, shortened: as §2
Enterococcus faecium [37] = assay: Antibacterial activity against vancomycin-resistant Enterococcus faecium 700221 by microdilution method; type: functional; procedure, shortened: as §1
HepG2 = assay: Cytotoxicity against human HepG2 cells assessed as effect on cell viability at 43 ug/mL after 48 hrs by celltiter glow assay; type: functional, cell-based
Procedure, shortened: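 HepG2 grown in MEM with 10% heat-inactivated FBS, 0.10 mM nonessential amino acids, 1 mM pyruvate, 37 °C, 5% CO2. Seeded at 1.25 × 10^5 cells/mL 24 h before treatment. DMSO-dissolved compounds tested over 0.6–128 µg/mL (1% final DMSO) for 48 h. Luminescent CellTiter-Glo viability read-out relative to DMSO control; CC90 taken.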

NHDF = assay: Cytotoxicity against NHDF cells after 48 hrs by celltiter glow assay; type: functional; conditions: Homo sapiens
Procedure, shortened: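 Fibroblasts kept at 37 °C, 5% CO2 in FGM-2 medium, passage ≤16. Seeded at 1.25 × 10^5 cells/mL 24 h before dosing. Compounds dissolved in DMSO, tested 0.6–128 µg/mL at 1% final DMSO for 48 h. Viability by CellTiter-Glo luminescence, expressed as percent of DMSO control.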

CN[C@H](CC(C)C)C(=O)N[C@H]1C(=O)N[C@@H](CC(N)=O)C(=O)N[C@H]2C(=O)N[C@H]3C(=O)N[C@H](C(=O)N[C@H](C(=O)O)c4cc(O)cc(O)c4-c4cc3ccc4O)[C@H](O)c3ccc(c(Cl)c3)Oc3cc2cc(c3O[C@@H]2O[C@H](CO)[C@@H](O)[C@H](O)[C@H]2O[C@H]2C[C@](C)(N)[C@H](O)[C@H](C)O2)Oc2ccc(cc2Cl)[C@H]1O [VANCOMYCIN]
MIC90 (Pseudomonas aeruginosa [1]): > 64 µg/mL | MIC90 (Staphylococcus aureus [2]): 2 µg/mL (≈ 1.38 µM) | MIC90 (Staphylococcus aureus [3]): 1 µg/mL (≈ 0.69 µM) | MIC90 (Staphylococcus aureus [4]): 1 µg/mL (≈ 0.69 µM) | MIC90 (Staphylococcus aureus [5]): 16 µg/mL (≈ 11 µM) | MIC90 (Staphylococcus aureus [6]): 8 µg/mL (≈ 5.52 µM) | MIC90 (Staphylococcus aureus [7]): 2 µg/mL (≈ 1.38 µM) | MIC90 (Staphylococcus aureus [8]): 1 µg/mL (≈ 0.69 µM) | MIC90 (Staphylococcus aureus [9]): 0.12 µg/mL (≈ 0.0828 µM) | MIC90 [10]: 2 µg/mL (≈ 1.38 µM) | MIC90 [11]: 4 µg/mL (≈ 2.76 µM) | MIC90 [12]: 2 µg/mL (≈ 1.38 µM) | MIC90 (Enterococcus faecalis): > 64 µg/mL | MIC90 (Enterococcus faecium [13]): 2 µg/mL (≈ 1.38 µM) | MIC90 (Enterococcus faecium [14]): > 64 µg/mL | MIC90 (Streptococcus pneumoniae [15]): 0.5 µg/mL (≈ 0.345 µM) | MIC90 (Streptococcus pneumoniae [16]): 0.25 µg/mL (≈ 0.173 µM) | MIC90 (Streptococcus pneumoniae [17]): 0.5 µg/mL (≈ 0.345 µM) | MIC90 (Streptococcus pneumoniae [18]): 0.2 µg/mL (≈ 0.138 µM) | MIC90 (Streptococcus pneumoniae [19]): 0.5 µg/mL (≈ 0.345 µM) | MIC90 (Streptococcus pneumoniae [20]): 1 µg/mL (≈ 0.69 µM) | MIC90 (Streptococcus pneumoniae [21]): 0.25 µg/mL (≈ 0.173 µM) | MIC90 (Streptococcus pyogenes): 0.5 µg/mL (≈ 0.345 µM) | MIC90 (Streptococcus agalactiae): 0.5 µg/mL (≈ 0.345 µM) | MIC90 (Moraxella catarrhalis): > 64 µg/mL | MIC90 (Haemophilus influenzae [22]): > 64 µg/mL | MIC90 (Haemophilus influenzae [23]): > 64 µg/mL | MIC90 [24]: 64 µg/mL (≈ 44.2 µM) | MIC90 (Escherichia coli [25]): > 64 µg/mL | MIC90 (Escherichia coli [26]): > 64 µg/mL | MIC90 (Klebsiella pneumoniae [27]): > 64 µg/mL | MIC90 (Klebsiella pneumoniae [28]): > 64 µg/mL | MIC90 (Serratia marcescens): > 64 µg/mL

Oc1cc(Cl)c(Cl)cc1-n1cc(Cl)c(Cl)c1Cl [NEOPYRROLOMYCIN D]
MIC90 (Escherichia coli [29]): 16 µg/mL (≈ 48.3 µM) | MIC90 (Escherichia coli [30]): 16 µg/mL (≈ 48.3 µM) | MIC90 (Klebsiella pneumoniae [31]): 16 µg/mL (≈ 48.3 µM) | MIC90 (Staphylococcus aureus [32]): 2 µg/mL (≈ 6.03 µM) | MBC (Staphylococcus aureus [33]): 8 µg/mL (≈ 24.1 µM) | MIC90 (Staphylococcus aureus [33]): 2 µg/mL (≈ 6.03 µM) | MIC90 (Staphylococcus aureus [34]): 2 µg/mL (≈ 6.03 µM) | MIC90 (Pseudomonas aeruginosa [35]): 32 µg/mL (≈ 96.6 µM) | MIC90 (Streptococcus pneumoniae [36]): 8 µg/mL (≈ 24.1 µM) | MIC90 (Enterococcus faecium [37]): 4 µg/mL (≈ 12.1 µM) | Activity (HepG2): Active | CC90 (NHDF): 43 µg/mL (≈ 130 µM)
